According to ChEMBL document CHEMBL1124744, “Development of a novel series of (2-quinolinylmethoxy)phenyl-containing compounds as high-affinity leukotriene D4 receptor antagonists. 2. Effects of an additional phenyl ring on receptor affinity” (J Med Chem, 1990):
Each block holds one compound with its values, some of them ahead of it.

Legend:
[1] = target: T1, Cysteinyl leukotriene receptor 1 (Cavia porcellus, UniProt Q2NNR5); test: Binding affinity against Cysteinyl leukotriene D4 receptor from guinea pig lung was determined using [3H]-LTD4 (0.2 nM)
T1 sequence (Q2NNR5 whole entry): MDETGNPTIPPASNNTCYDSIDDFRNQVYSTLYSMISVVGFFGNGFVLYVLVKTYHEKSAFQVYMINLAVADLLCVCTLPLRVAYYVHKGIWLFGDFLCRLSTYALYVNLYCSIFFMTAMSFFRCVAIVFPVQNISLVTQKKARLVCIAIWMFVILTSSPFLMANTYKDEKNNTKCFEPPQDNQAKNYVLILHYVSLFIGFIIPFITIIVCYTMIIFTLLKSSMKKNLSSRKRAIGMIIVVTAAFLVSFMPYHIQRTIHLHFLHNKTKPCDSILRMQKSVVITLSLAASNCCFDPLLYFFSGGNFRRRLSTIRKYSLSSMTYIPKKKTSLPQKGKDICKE
How it was run: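 Guinea pig lung membranes were used in a radioligand competition assay against 0.2 nM [3H]LTD4, with compounds at multiple concentrations. IC50 was determined graphically and converted to Ki. Values are means ± SEM of N separate experiments.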

Cavia porcellus [2] = organism: Cavia porcellus; test: Oral activity expressed as percent inhibition in leukotriene mediated anaphylaxis assay in guinea pig at 30 uM; assay type: functional
How it was run: (§1)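 Guinea pigs immunized with ovalbumin were pretreated with pyrilamine, propranolol and indomethacin. Compounds were given orally 1 h before aerosol antigen challenge. Six animals were used per dose. ED50 was determined from at least three doses; single doses are reported as % inhibition in mg/kg.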

Cavia porcellus [3] = organism: Cavia porcellus; test: Inhibition of LTC4-induced contractions from guinea pig peripheral lung strips; assay type: functional
How it was run: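 Guinea pig peripheral lung strips were contracted with 0.2 nM LTC4, and inhibition was measured. IC50 was determined graphically; values are means ± SEM of N separate experiments.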

Cavia porcellus [4] = organism: Cavia porcellus; test: Oral activity expressed as percent inhibition in LTD4-induced wheal assay in guinea pig at 18 uM; assay type: functional; details: in the assay text read “18 mg/kg” for “18 uM”
How it was run: (§2)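 In guinea pigs, compounds were given orally 1 h before intradermal injection of 100 ng LTD4, and wheal inhibition was measured. Five animals were used per dose. ED50 was determined from at least three doses; single doses are reported as % inhibition in mg/kg.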

Cavia porcellus [5] = organism: Cavia porcellus; test: Oral activity expressed as percent inhibition in LTD4-induced wheal assay in guinea pig at 13 uM; assay type: functional
Cavia porcellus [6] = organism: Cavia porcellus; test: Inhibits leukotriene D4 in guinea pig by wheal essay at 9 uM concentration; assay type: functional; how it was run: as §2
Cavia porcellus [7] = organism: Cavia porcellus; test: Inhibits leukotriene mediated anaphylaxis in guinea pig at 60 uM concentration; assay type: functional; how it was run: as §1
Cavia porcellus [8] = organism: Cavia porcellus; test: Oral activity expressed as percent inhibition in leukotriene mediated anaphylaxis assay in guinea pig at 10 uM; assay type: functional; how it was run: as §1
Cavia porcellus [9] = organism: Cavia porcellus; test: Oral activity expressed as effective dose in LTD4-induced wheal assay in guinea pig; assay type: functional; how it was run: as §2
Cavia porcellus [10] = organism: Cavia porcellus; test: Oral activity expressed as effective dose in leukotriene mediated anaphylaxis assay in guinea pig; assay type: functional; how it was run: as §1
[11] = target: T1, Cysteinyl leukotriene receptor 1; test: Binding affinity against Cysteinyl leukotriene D4 receptor from guinea pig trachea using [3H]LTD4; details: read-out: pA2 (converted)
Cavia porcellus [12] = organism: Cavia porcellus; test: Oral activity expressed as percent inhibition in LTD4-induced wheal assay in guinea pig at 3 uM; assay type: functional; how it was run: as §2
Cavia porcellus [13] = organism: Cavia porcellus; test: Oral activity expressed as percent inhibition in LTD4-induced wheal assay in guinea pig at 9 uM; assay type: functional; how it was run: as §2
[14] = target: T2, Cysteinyl leukotriene receptor 1 (Cavia porcellus) (UniProt Q2NNR5); test: Binding affinity against Cysteinyl leukotriene D4 receptor from guinea pig lung was determined using [3H]LTD4 (0.2 nM) at compound concentration of 1 uM
T2 sequence (whole entry): T1 sequence (Q2NNR5 whole entry)

[15] = target: T1, Cysteinyl leukotriene receptor 1; test: Inhibitory concentration of compound against binding of Cysteinyl leukotriene D4 receptor from guinea pig lung using [3H]LTD4
[16] = target: T1, Cysteinyl leukotriene receptor 1; test: Binding affinity against Cysteinyl leukotriene D4 receptor from guinea pig lung was determined using [3H]LTD4
How it was run: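 Guinea pig lung membranes; competition against 0.2 nM [3H]LTD4 with test compounds at multiple concentrations. IC50 was determined graphically and converted to Ki. Values are means ± SEM of N separate experiments.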

Compound: c1cc(OCc2cccc(OCc3nn[nH]n3)c2)cc(OCc2ccc3ccccc3n2)c1
Ki [1]: 13 nM
Inhibition (Cavia porcellus [2]): 64%
IC50 (Cavia porcellus [3]): 24 nM
Inhibition (Cavia porcellus [4]): 37%

Compound: COc1cc(OCc2ccc(OCc3ccc4ccccc4n3)cc2)cc(-c2nn[nH]n2)c1
Ki [1]: 7.5 nM
Inhibition (Cavia porcellus [5]): 26%
IC50 (Cavia porcellus [3]): 13 nM

Compound: O=C(O)c1cccc(COc2cccc(OCc3ccc4ccccc4n3)c2)c1
Ki [1]: 40 nM
Inhibition (Cavia porcellus [6]): 7%
Inhibition (Cavia porcellus [7]): 60%
IC50 (Cavia porcellus [3]): 100 nM

Compound: Clc1ccc2ccc(/C=C/c3ccc(OCc4ccccc4Cc4nnn[nH]4)cc3)nc2c1
Ki [1]: 2.5 nM

Compound: COc1cc(-c2nn[nH]n2)ccc1OCc1ccc(OCc2ccc3ccccc3n2)cc1
Ki [1]: 22 nM

Compound: c1cc(COc2ccc(OCc3ccc4ccccc4n3)cc2)cc(-c2nn[nH]n2)c1
Ki [1]: 2.2 nM
Inhibition (Cavia porcellus [8]): 33%
IC50 (Cavia porcellus [3]): 2 nM
ED50 (Cavia porcellus [9]): 2 mg/kg

Compound: c1cc(OCc2ccc3ccccc3n2)cc(OCc2ccccc2-c2nnn[nH]2)c1
Ki [1]: 20 nM
IC50 (Cavia porcellus [3]): 19 nM

Compound: c1cc(CCc2cccc(-c3nn[nH]n3)c2)cc(OCc2ccc3ccccc3n2)c1
ED50 (Cavia porcellus [10]): 24 mg/kg
Ki [1]: 17 nM
IC50 (Cavia porcellus [3]): 20 nM
Inhibition (Cavia porcellus [4]): 44%

Compound: COC(=O)c1ccc(COc2cccc(OCc3ccc4ccccc4n3)c2)c(OCc2nn[nH]n2)c1
Ki [1]: 8 nM
Inhibition (Cavia porcellus [2]): 9%
IC50 (Cavia porcellus [3]): 16 nM

Compound: COc1cc(OCc2cccc(OCc3ccc4ccccc4n3)c2)cc(-c2nnn[nH]2)c1
Ki [1]: 10 nM

Compound: c1ccc2nc(COc3ccc(OCc4ccc(Cc5nnn[nH]5)cc4)cc3)ccc2c1
ED50 (Cavia porcellus [10]): 30 mg/kg
Ki [1]: 8.5 nM
IC50 (Cavia porcellus [3]): 12 nM
Inhibition (Cavia porcellus [13]): 34%

Compound: COc1cc(COc2cccc(OCc3ccc4ccccc4n3)c2)cc(-c2nn[nH]n2)c1
Ki [1]: 7 nM
Inhibition (Cavia porcellus [8]): 17%
IC50 (Cavia porcellus [3]): 6.3 nM
ED50 (Cavia porcellus [9]): 38 mg/kg

Compound: c1cc(OCc2ccc(-c3nnn[nH]3)cc2)cc(OCc2ccc3ccccc3n2)c1
ED50 (Cavia porcellus [10]): 10 mg/kg
Ki [1]: 10 nM
IC50 (Cavia porcellus [3]): 12 nM
ED50 (Cavia porcellus [9]): 6.5 mg/kg

Compound: C(=C\c1ccc2ccccc2n1)/c1ccc(OCc2ccccc2Cc2nnn[nH]2)cc1
Ki [1]: 3.4 nM
Inhibition (Cavia porcellus [8]): 80%

Compound: c1cc(OCc2ccc3ccccc3n2)cc(OCc2ccccc2Cc2nnn[nH]2)c1
Ki [1]: 12 nM
Inhibition (Cavia porcellus [2]): 75%
IC50 (Cavia porcellus [3]): 9.5 nM
Inhibition (Cavia porcellus [4]): 17%

Compound: COc1cc(-c2nn[nH]n2)ccc1COc1cccc(OCc2ccc3ccccc3n2)c1
Ki [1]: 4.3 nM
Inhibition (Cavia porcellus [2]): 45%
IC50 (Cavia porcellus [3]): 9 nM
Inhibition (Cavia porcellus [13]): 22%

Compound: O=S(=O)(Nc1cccc(OCc2ccc3ccccc3n2)c1)C(F)(F)F [RITOLUKAST]
Ki [16]: 35 nM

Compound: c1cc(COc2ccc(OCc3ccc4ccccc4n3)cc2)cc(OCc2nn[nH]n2)c1
Ki [1]: 8 nM
Inhibition (Cavia porcellus [2]): 27%
IC50 (Cavia porcellus [3]): 9 nM
ED50 (Cavia porcellus [9]): 2.8 mg/kg

Compound: c1cc(COc2ccc(-c3nn[nH]n3)cc2)cc(OCc2ccc3ccccc3n2)c1
Ki [1]: 2.9 nM
Inhibition (Cavia porcellus [2]): -9%
IC50 (Cavia porcellus [3]): 14 nM

Compound: c1ccc2nc(COc3ccc(COc4ccc(-c5nn[nH]n5)cc4)cc3)ccc2c1
Ki [1]: 31 nM
Inhibition (Cavia porcellus [2]): 64%
IC50 (Cavia porcellus [3]): 44 nM
ED50 (Cavia porcellus [9]): 8 mg/kg

Compound: c1cc(OCc2ccc(OCc3nn[nH]n3)cc2)cc(OCc2ccc3ccccc3n2)c1
Ki [1]: 2.2 nM
Inhibition (Cavia porcellus [2]): 82%
IC50 (Cavia porcellus [3]): 8 nM
Inhibition (Cavia porcellus [4]): 59%

Compound: c1cc(OCc2ccc3ccccc3n2)cc(OCc2ccccc2OCc2nn[nH]n2)c1
ED50 (Cavia porcellus [10]): 10 mg/kg
Ki [1]: 17 nM
IC50 (Cavia porcellus [3]): 27 nM
Inhibition (Cavia porcellus [4]): 42%

Compound: c1cc(OCc2ccc(Cc3nnn[nH]3)cc2)cc(OCc2ccc3ccccc3n2)c1
ED50 (Cavia porcellus [10]): 30 mg/kg
Ki [1]: 7.3 nM
IC50 (Cavia porcellus [3]): 20 nM
ED50 (Cavia porcellus [9]): 6.8 mg/kg

The next lines start with results.

Ki [1]: 2.5 nM
Compound: Clc1ccc2ccc(COc3ccc(OCc4ccccc4Cc4nnn[nH]4)cc3)nc2c1

Ki [1]: 8 nM
IC50 (Cavia porcellus [3]): 34 nM
Compound: c1cc(COc2ccc(OCc3ccc4ccccc4n3)cc2)cc(Cc2nnn[nH]2)c1
Inhibition (Cavia porcellus [8]): 64%
ED50 (Cavia porcellus [9]): 3 mg/kg

Kb [11]: 1 nM
Compound: CN(C)C(=O)CCSC(SCCC(=O)O)c1cccc(/C=C/c2ccc3ccc(Cl)cc3n2)c1 (centres undefined) [MK-571]

Ki [1]: 2.1 nM
IC50 (Cavia porcellus [3]): 4.2 nM
Compound: c1ccc(OCc2nn[nH]n2)c(COc2ccc(OCc3ccc4ccccc4n3)cc2)c1
Inhibition (Cavia porcellus [8]): 61%
Inhibition (Cavia porcellus [12]): 45%

Ki [1]: 90 nM
IC50 (Cavia porcellus [3]): 75 nM
Compound: O=C(O)c1ccc(COc2cccc(OCc3ccc4ccccc4n3)c2)cc1

Ki [1]: 10 nM
IC50 (Cavia porcellus [3]): 12 nM
Compound: c1cc(COc2cccc(OCc3ccc4ccccc4n3)c2)cc(Cc2nnn[nH]2)c1
ED50 (Cavia porcellus [10]): 10 mg/kg
ED50 (Cavia porcellus [9]): 1.8 mg/kg

Ki [1]: 5.3 nM
IC50 (Cavia porcellus [3]): 20 nM
Compound: c1cc(COc2cccc(-c3nn[nH]n3)c2)cc(OCc2ccc3ccccc3n2)c1
Inhibition (Cavia porcellus [2]): 45%
ED50 (Cavia porcellus [9]): 28 mg/kg

Ki [1]: 3 nM
IC50 (Cavia porcellus [3]): 2.7 nM
Kb [14]: 3 nM
Compound: c1ccc(Cc2nn[nH]n2)c(COc2ccc(OCc3ccc4ccccc4n3)cc2)c1 [RG-12525]
ED50 (Cavia porcellus [10]): 2.2 mg/kg
ED50 (Cavia porcellus [9]): 4.9 mg/kg

IC50 [15]: 23 nM
Compound: O=C(O)c1ccccc1Nc1cccc(OCc2ccc3ccccc3n2)c1 [SR-2640]

Ki [1]: 8.5 nM
IC50 (Cavia porcellus [3]): 20 nM
Compound: C(=C\c1cccc(-c2nn[nH]n2)c1)/c1cccc(OCc2ccc3ccccc3n2)c1
Inhibition (Cavia porcellus [12]): 15%

Ki [1]: 16 nM
Compound: c1cc(OCc2cccc(-c3nn[nH]n3)c2)cc(OCc2ccc3ccccc3n2)c1
Inhibition (Cavia porcellus [2]): 83%
Inhibition (Cavia porcellus [4]): 45%

Ki [1]: 16 nM
IC50 (Cavia porcellus [3]): 36 nM
Compound: COc1cc(-c2nn[nH]n2)ccc1OCc1cccc(OCc2ccc3ccccc3n2)c1
Inhibition (Cavia porcellus [2]): 9%

IC50 (Cavia porcellus [3]): 940 nM
Compound: CCCc1c(OCC(O)COc2ccc3c(=O)cc(C(=O)O)oc3c2CCC)ccc(C(C)=O)c1O (centres undefined) [FPL-55712]
